Consider seven compounds from ChEMBL document CHEMBL1208661, “Synthesis, characterization, in vitro and molecular docking studies of new 2,5-dichloro thienyl substituted thiazole derivatives for antimicrobial properties” (2010).

One test relates to Klebsiella pneumoniae. Kind of test: Antibacterial activity against Klebsiella pneumoniae after 24 hrs by disc diffusion method. The format is functional. Put shortly:
(§1)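 Paper discs (6.25 mm, Whatman No. 1) were dry-heat sterilized at 140 °C for 1 h. Test compounds were made up at different concentrations in dimethylformamide and loaded onto batches of 100 discs, using 1 ml holding 100 times the per-disc amount. Discs were placed in triplicate on nutrient agar seeded with fresh bacteria.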

The test system of a further test is Pseudomonas aeruginosa. Kind of test: Antibacterial activity against Pseudomonas aeruginosa after 24 hrs by disc diffusion method. The test is classed as functional. Put shortly:
as §1

Test [1] concerns Talaromyces marneffei. Kind of test: Antifungal activity against recultured Penicillium marneffei after 3 to 4 days by serial plate dilution method. The format is functional. Put shortly: (§2)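 Sabouraud agar was used (peptone, D-glucose and agar in water, pH 5.7). Plates were lawned with a saline spore suspension and dried at 37 °C for 1 h. Wells were punched in the agar and filled with compound in DMSO, with a DMSO solvent control. Plates were run in triplicate at 37 °C for 3–4 days.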

Test [2] relates to Aspergillus fumigatus. Kind of test: Antifungal activity against Aspergillus fumigatus NCIM 902 after 3 to 4 days by serial plate dilution method. The test is classed as functional. Put shortly: as §2
The next test relates to Escherichia coli. Put plainly: Antibacterial activity against Escherichia coli after 24 hrs by disc diffusion method. The test is classed as functional. Put shortly:
as §1

The test system of test [3] is Aspergillus flavus. Put plainly: Antifungal activity against Aspergillus flavus NCIM 524 after 3 to 4 days by serial plate dilution method. The test is classed as functional. Put shortly: as §2
A further test relates to Staphylococcus aureus. Kind of test: Antibacterial activity against Staphylococcus aureus Smith after 24 hrs by disc diffusion method. The format is functional. Put shortly:
as §1

The test system of test [4] is Trichophyton mentagrophytes. Put plainly: Antifungal activity against recultured Trichophyton mentagrophytes after 3 to 4 days by serial plate dilution method. The test is classed as functional. Put shortly:
as §2

Test [5] deals with Trichophyton mentagrophytes. Put plainly: Antifungal activity against recultured Trichophyton mentagrophytes at 10 ug/ml after 3 to 4 days by serial plate dilution method. The format is functional, organism-based. Put shortly:
as §2

Test [6] deals with Talaromyces marneffei. Put plainly: Antifungal activity against recultured Penicillium marneffei at 10 ug/ml after 3 to 4 days by serial plate dilution method. The format is functional, organism-based. Put shortly:
as §2

Test [7] deals with Aspergillus fumigatus. Kind of test: Antifungal activity against Aspergillus fumigatus NCIM 902 at 10 ug/ml after 3 to 4 days by serial plate dilution method. The test is classed as functional, organism-based. Put shortly: as §2
The test system of test [8] is Aspergillus flavus. Put plainly: Antifungal activity against Aspergillus flavus NCIM 524 at 10 ug/ml after 3 to 4 days by serial plate dilution method. The test is classed as functional, organism-based. Put shortly: as §2

≈ marks a conversion by molar mass, not a printed value. Calls of active or inactive are those of the source. The calls are words filed in the database; no cut-off is given here. Where only a bound is given, the exact number is not on record here.

Consider `Clc1cc(-c2csc(-c3cccc4cccnc34)n2)c(Cl)s1`, for which the MIC turned out to be 6.25 µg/mL (≈ 17.2 µM) against Klebsiella pneumoniae; 12.5 µg/mL (≈ 34.4 µM) in the test with Pseudomonas aeruginosa; 6.25 µg/mL (≈ 17.2 µM) against Talaromyces marneffei [1]; 12.5 µg/mL (≈ 34.4 µM) with Aspergillus fumigatus [2]; 12.5 µg/mL (≈ 34.4 µM) in the test on Escherichia coli; 6.25 µg/mL (≈ 17.2 µM) against Aspergillus flavus [3]. Further, the MIC (with Staphylococcus aureus; in test [4]) was 6.25 µg/mL (≈ 17.2 µM) each time.
As to `Clc1cc(-c2csc(-c3cccnc3)n2)c(Cl)s1`, the MIC entry (in [5]; in the test with Klebsiella pneumoniae; in the test with Talaromyces marneffei [6]; in the test with Aspergillus fumigatus [7]; with Escherichia coli; with Aspergillus flavus [8]) was “inactive” each time. For the same compound, the MIC in the test with Pseudomonas aeruginosa and in the test with Staphylococcus aureus was 100 µg/mL (≈ 319 µM) throughout.
`COc1ccccc1-c1nc(-c2cc(Cl)sc2Cl)cs1`: the MIC in the test with Klebsiella pneumoniae is 100 µg/mL (≈ 292 µM); in the test on Pseudomonas aeruginosa, 12.5 µg/mL (≈ 36.5 µM); against Talaromyces marneffei [1], 12.5 µg/mL (≈ 36.5 µM); against Escherichia coli it was 6.25 µg/mL (≈ 18.3 µM); with Aspergillus flavus [3], 100 µg/mL (≈ 292 µM); in the test on Staphylococcus aureus it was 6.25 µg/mL (≈ 18.3 µM). The compound further displayed an MIC in [4] of 12.5 µg/mL (≈ 36.5 µM). In the test on Aspergillus fumigatus [7], the MIC entry is “inactive”.
For the compound `Fc1ccccc1-c1nc(-c2cc(Cl)sc2Cl)cs1`, the MIC entry (in test [5]; in the test on Klebsiella pneumoniae; in the test on Talaromyces marneffei [6]; in the test with Aspergillus fumigatus [7]; in the test with Pseudomonas aeruginosa; in the test with Escherichia coli) was “inactive” each time. The MIC entry in the test on Aspergillus flavus [8] is “inactive”. The compound further yielded an MIC against Staphylococcus aureus of 100 µg/mL (≈ 303 µM).
With `Nc1nc(-c2cc(Cl)sc2Cl)cs1`, the MIC in the test with Klebsiella pneumoniae turned out to be 12.5 µg/mL (≈ 49.8 µM); in the test with Pseudomonas aeruginosa it was 12.5 µg/mL (≈ 49.8 µM); against Talaromyces marneffei [1] it was 12.5 µg/mL (≈ 49.8 µM); with Aspergillus fumigatus [2], 6.25 µg/mL (≈ 24.9 µM); with Escherichia coli, 6.25 µg/mL (≈ 24.9 µM); against Aspergillus flavus [3] it was 6.25 µg/mL (≈ 24.9 µM). In addition, the MIC with Staphylococcus aureus came out at 6.25 µg/mL (≈ 24.9 µM); in test [4], 12.5 µg/mL (≈ 49.8 µM).
In the case of `CC1(C)S[C@@H]2[C@H](NC(=O)[C@H](N)c3ccccc3)C(=O)N2[C@H]1C(=O)O` [AMPICILLIN], the MIC in the test on Klebsiella pneumoniae, with Pseudomonas aeruginosa, in the test with Escherichia coli and in the test with Staphylococcus aureus was below 6.25 µg/mL throughout.
Turning to `C[C@@H]1[C@H](O)[C@@H](C)/C=C/C=C/C=C/C=C/C=C/C=C/C=C/[C@H](O[C@@H]2O[C@H](C)[C@@H](O)[C@H](N)[C@@H]2O)C[C@@H]2O[C@](O)(C[C@@H](O)C[C@@H](O)[C@H](O)CC[C@@H](O)C[C@@H](O)CC(=O)O[C@H]1C)C[C@H](O)[C@H]2C(=O)O` [AMPHOTERICIN B], the MIC (in the test with Talaromyces marneffei [1]; against Aspergillus fumigatus [2]; against Aspergillus flavus [3]; in test [4]) was below 6.25 µg/mL throughout.
